# Assay results from ChEMBL document CHEMBL3817796, “Discovery of Novel 15-Lipoxygenase Activators To Shift the Human Arachidonic Acid Metabolic Network toward Inflammation Resolution” (J Med Chem, 2016).
# The source made the active and inactive calls. The calls are words filed in the database; no cut-off is given here.
# How the values were obtained:
# [1] = biological target: T1, Polyunsaturated fatty acid lipoxygenase ALOX15 (Homo sapiens) (UniProt P16050); assay: Activation of 15-LOX in human whole blood assessed as reduction in LTB4 production at 100 uM pre-incubated for 20 mins before stimulation with LPS and A23187 for 120 mins in presence of 2 uM […] inhibitor Zileuton by LC-MS/MS method; assay type: tissue-based
# T1 sequence (whole entry): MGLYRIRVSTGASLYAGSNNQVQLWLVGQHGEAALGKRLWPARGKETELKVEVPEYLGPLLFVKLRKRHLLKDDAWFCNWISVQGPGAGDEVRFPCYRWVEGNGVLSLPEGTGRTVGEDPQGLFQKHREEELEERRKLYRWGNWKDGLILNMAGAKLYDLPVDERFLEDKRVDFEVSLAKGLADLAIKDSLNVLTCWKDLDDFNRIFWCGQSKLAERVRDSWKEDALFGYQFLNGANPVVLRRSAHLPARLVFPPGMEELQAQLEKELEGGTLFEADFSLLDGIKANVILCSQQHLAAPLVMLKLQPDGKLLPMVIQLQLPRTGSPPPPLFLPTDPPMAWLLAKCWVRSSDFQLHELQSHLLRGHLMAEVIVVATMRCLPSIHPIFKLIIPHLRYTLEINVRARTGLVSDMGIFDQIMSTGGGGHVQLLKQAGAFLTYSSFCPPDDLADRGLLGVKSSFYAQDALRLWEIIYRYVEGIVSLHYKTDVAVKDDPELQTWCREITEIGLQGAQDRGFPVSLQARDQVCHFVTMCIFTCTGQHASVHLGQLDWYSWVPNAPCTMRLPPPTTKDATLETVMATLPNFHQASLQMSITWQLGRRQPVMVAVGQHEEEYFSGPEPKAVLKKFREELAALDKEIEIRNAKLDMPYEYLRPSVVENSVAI
# Method in brief: (§1)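 Human blood preincubated 20 min at 37 °C with DMSO vehicle or compound in DMSO. LPS added at 100 μg/mL for 24 h at 37 °C, then A23187 at 20 μg/mL final. Samples frozen in liquid nitrogen at time points, lysed by freeze–thaw, with PGB2 internal standard. Analysed by C18 LC-MRM MS, negative ion. Change = control-normalized concentration minus 1, ×100%; 120 min value from AUC.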
# [2] = biological target: T1, Polyunsaturated fatty acid lipoxygenase ALOX15 (Homo sapiens); assay: Activation of 15-LOX in human whole blood assessed as increase in 13-HODE production at 100 uM pre-incubated for 20 mins before stimulation with LPS and A23187 for 120 mins by LC-MS/MS method; assay type: tissue-based; method in brief: as §1
# Blood [3] = assay: Reduction in LTB4 in production in human whole blood at 100 uM pre-incubated for 20 mins before stimulation with LPS and A23187 for 120 mins by LC-MS/MS method; assay type: functional; design: scale not given: the % may be the effect or the level left; method in brief: as §1
# [4] = biological target: T1, Polyunsaturated fatty acid lipoxygenase ALOX15 (Homo sapiens); assay: Activation of 15-LOX in human whole blood assessed as 13-HODE production at 100 uM pre-incubated for 20 mins before stimulation with LPS and A23187 for 120 mins in presence of 2 uM 5-LOX inhibitor Zileuton by LC-MS/MS method; assay type: tissue-based; method in brief: as §1
# [5] = biological target: T1, Polyunsaturated fatty acid lipoxygenase ALOX15 (Homo sapiens); assay: Activation of 15-LOX in human whole blood assessed as 5-HETE production at 100 uM pre-incubated for 20 mins before stimulation with LPS and A23187 for 120 mins in presence of 2 uM 5-LOX inhibitor Zileuton by LC-MS/MS method; assay type: tissue-based; method in brief: as §1
# [6] = biological target: T1, Polyunsaturated fatty acid lipoxygenase ALOX15 (Homo sapiens); assay: Activation of 15-LOX in human whole blood assessed as reduction in 5-HETE production at 100 uM pre-incubated for 20 mins before stimulation with LPS and A23187 for 120 mins in presence of 2 uM […] inhibitor Zileuton by LC-MS/MS method; assay type: tissue-based; method in brief: as §1
# Blood [7] = assay: Reduction in TXB2 in production in human whole blood at 100 uM pre-incubated for 20 mins before stimulation with LPS and A23187 for 120 mins by LC-MS/MS method; assay type: functional; design: scale not given: the % may be the effect or the level left; method in brief: as §1
# [8] = biological target: T2, Polyunsaturated fatty acid lipoxygenase ALOX15 (Homo sapiens, UniProt P16050); assay: Activation of wild-type His6-tagged human 15-LOX expressed in Escherichia coli Rosetta DE3 assessed as 15-HpETE formation pre-incubated for 1 min before arachidonic acid substrate addition by cell free assay
# T2 sequence (P16050 whole entry): T1 sequence (whole entry)
# [9] = biological target: T1, Polyunsaturated fatty acid lipoxygenase ALOX15 (Homo sapiens); assay: Activation of 15-LOX in human whole blood assessed as reduction in PGE2 production at 100 uM pre-incubated for 20 mins before stimulation with LPS and A23187 for 120 mins in presence of 2 uM 5-LOX inhibitor Zileuton by LC-MS/MS method; assay type: tissue-based; method in brief: as §1
# [10] = biological target: T3, Prostaglandin E synthase (Homo sapiens) (UniProt O14684); assay: Inhibition of mPGES-1 (unknown origin) assessed as reduction in conversion of PGH2 to PGE2 at 100 uM by EIA method
# T3 sequence (whole entry): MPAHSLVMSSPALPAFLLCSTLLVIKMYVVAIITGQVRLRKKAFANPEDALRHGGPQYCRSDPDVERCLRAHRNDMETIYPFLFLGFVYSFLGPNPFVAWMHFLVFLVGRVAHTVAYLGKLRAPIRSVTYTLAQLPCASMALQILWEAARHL
# Method in brief: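 mPGES-1 activity taken as conversion of PGH2 to PGE2, with PGE2 measured by EIA. Compound handled as in the 15-LOX assay.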
# [11] = biological target: T4, Polyunsaturated fatty acid 5-lipoxygenase (Homo sapiens) (UniProt P09917); assay: Activation of human 5-LOX assessed as H2DCFDA oxidation at 100 uM using arachidonic acid substrate incubated for 5 mins by fluorescence assay
# T4 sequence (whole entry): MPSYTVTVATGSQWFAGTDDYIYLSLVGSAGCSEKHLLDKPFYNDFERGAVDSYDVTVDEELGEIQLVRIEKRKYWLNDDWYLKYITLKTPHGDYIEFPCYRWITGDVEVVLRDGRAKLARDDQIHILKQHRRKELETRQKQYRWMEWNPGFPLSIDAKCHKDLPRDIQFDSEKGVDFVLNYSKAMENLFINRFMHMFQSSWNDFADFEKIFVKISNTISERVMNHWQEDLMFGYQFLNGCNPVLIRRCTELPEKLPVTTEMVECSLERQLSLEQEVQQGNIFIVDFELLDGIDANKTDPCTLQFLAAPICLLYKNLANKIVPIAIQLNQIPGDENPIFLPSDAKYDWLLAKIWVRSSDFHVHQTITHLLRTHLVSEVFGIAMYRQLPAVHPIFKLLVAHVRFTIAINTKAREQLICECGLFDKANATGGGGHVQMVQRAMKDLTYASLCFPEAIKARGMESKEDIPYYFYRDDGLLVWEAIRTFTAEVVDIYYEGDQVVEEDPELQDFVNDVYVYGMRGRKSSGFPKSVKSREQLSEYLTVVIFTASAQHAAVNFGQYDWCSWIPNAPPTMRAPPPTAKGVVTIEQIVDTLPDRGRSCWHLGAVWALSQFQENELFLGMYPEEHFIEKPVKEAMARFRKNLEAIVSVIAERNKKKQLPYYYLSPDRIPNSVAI
# Method in brief: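 Human 5-LOX activity followed as AA-driven oxidation of H2DCFDA to fluorescent dichlorofluorescein (ex 500/em 520 nm), recorded for 5 min. Compound handled as in the 15-LOX assay.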
# [12] = biological target: T1, Polyunsaturated fatty acid lipoxygenase ALOX15 (Homo sapiens); assay: Activation of 15-LOX in human whole blood assessed as LTB4 production at 100 uM pre-incubated for 20 mins before stimulation with LPS and A23187 for 120 mins in presence of 2 uM 5-LOX inhibitor Zileuton by LC-MS/MS method; assay type: tissue-based; method in brief: as §1
compound,measurement,setting,value
CN1CCN(CC(=O)N2N=C3/C(=C/c4ccccc4)CCCC3C2c2ccccc2)CC1 (configuration not stated),Activity,[1],Active
same,Activity,[2],95%
same,Activity,Blood [3],52%
same,Activity,[4],67%
same,Activity,[5],59%
same,Activity,[6],Active
same,Activity,Blood [7],27%
same,AC50,[8],6.8 µM
same,Activity,[9],Active
same,inhibition,[10],63%
same,Activity,[11],< 5%
same,Activity,[12],54%
